According to ChEMBL document CHEMBL1944515 (J Med Chem, 2012):

How the values were obtained:
Jurkat = experiment: Cytotoxicity against human Jurkat cells after 72 hrs by MTT assay; assay type: functional, cell-based
Procedure, shortened: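 8 × 10^3 cells/well were preincubated 18 h at 37 °C, 5% CO2, then given graded concentrations for 72 h, with final DMSO not above 0.25%. Viability was read by MTT. […] Mean ± SE from at least three experiments.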

[1] = Inhibition of bovine tubulin polymerisation after 20 mins by turbidimetric analysis; set-up: species or system Bos taurus
Procedure, shortened: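 Bovine brain tubulin at 10 μM was preincubated with varying compound concentrations in glutamate buffer at 30 °C, cooled to 0 °C, and 0.4 mM GTP added. Samples were warmed to 30 °C and assembly followed by turbidity at 350 nm.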

Bos taurus = organism: Bos taurus; experiment: Displacement of [3H]colchicine from bovine tubulin at 5 uM by DEAE-cellulose filter method
Procedure, shortened: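 Inhibition of [3H]colchicine binding was measured in mixtures of 1 μM tubulin, 5 μM [3H]colchicine and 5 μM test compound. Results are percent inhibition of binding.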

HL-60 = experiment: Cytotoxicity against human HL60 cells after 72 hrs by MTT assay; assay type: functional, cell-based; conditions: HL-60, 72 h
HT-29 = experiment: Cytotoxicity against human HT-29 cells after 72 hrs by MTT assay; assay type: functional, cell-based; conditions: HT-29, 72 h
HeLa = experiment: Cytotoxicity against human HeLa cells after 72 hrs by MTT assay; assay type: functional, cell-based
A549 = experiment: Cytotoxicity against human A549 cells after 72 hrs by MTT assay; assay type: functional, cell-based; conditions: A549, 72 h
MCF7 = experiment: Cytotoxicity against human MCF7 cells after 72 hrs by MTT assay; assay type: functional, cell-based; conditions: MCF7, 72 h

SMILES	IC50 (Jurkat) [µM]	IC50 [1] [µM]	inhibition (Bos taurus) [%]	IC50 (HL-60) [µM]	IC50 (HT-29) [µM]	IC50 (HeLa) [µM]	IC50 (A549) [µM]	IC50 (MCF7) [µM]
COc1ccc(-c2nnnn2-c2cc(OC)c(OC)c(OC)c2)cc1F	0.0013	2.1	60	0.0073	0.0027	0.0028	0.332	0.0297
COc1cc(-n2nnnc2-c2ccc(C(C)=O)cc2)cc(OC)c1OC	0.325	–	–	0.596	6.03	0.648	> 10	> 10
COc1cc(-n2nnnc2-c2ccccc2)cc(OC)c1OC	0.0038	–	–	0.903	> 10	4.1	> 10	> 10
CCCOc1ccc(-c2nnnn2-c2cc(OC)c(OC)c(OC)c2)cc1	0.047	3.1	46	0.0433	0.105	0.0111	0.495	0.0662
COc1ccc(-c2nnnn2-c2cc(OC)c(OC)c(OC)c2)cc1	0.0026	2.5	54	0.0029	0.0046	0.0026	0.222	0.0385
CCc1ccc(-c2nnnn2-c2cc(OC)c(OC)c(OC)c2)cc1	0.0551	3.7	47	0.0531	0.182	0.029	3.38	0.0126
COc1cc(-c2nnnn2-c2cc(OC)c(OC)c(OC)c2)cc(OC)c1OC	> 10	–	–	> 10	> 10	> 10	> 10	> 10
COc1cc(-n2nnnc2-c2ccc(C)cc2)cc(OC)c1OC	0.222	–	–	0.329	0.673	0.255	3.42	1.79
CCCCCOc1ccc(-c2nnnn2-c2cc(OC)c(OC)c(OC)c2)cc1	> 10	–	–	> 10	> 10	6.4	> 10	> 10
